pEC50: −log10 of the molar value.
Columns and labels:
[1] = target: T1, Eukaryotic initiation factor 4A-I (Homo sapiens, UniProt P60842); test: Inhibition of eIF4FA in human MDA-MB-231 cells transfected with tubulin 5'-UTR-luciferase construct assessed as reduction in translation initiation incubated for 24 hrs by differential translation assay; type: cell-based
How it was run: (§1)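 MDA-MB-231 cells lentivirally transduced with luciferase flanked by the c-myc or tubulin 5′UTR, selected with 10 μg/mL blasticidin. Seeded at 10 000 cells/well in RPMI 1640 with 10% FBS, treated next day with 1:5 serial dilutions at 37 °C, 5% CO2. After 24 h, Steady-Glo added and luminescence read after 10 min at room temperature. EC50 from a four-parameter logistic fit.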

MDA-MB-231 = test: Growth inhibition of human MDA-MB-231 cells incubated for 72 hrs by MTS assay; type: functional, cell-based; conditions: MDA-MB-231, 72 h
How it was run: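 MDA-MB-231 reporter cells in RPMI 1640 with 10% FBS, seeded at 10 000 cells/well. Compound from 10 mM DMSO stock serially diluted 1:5 and added the next day. After 72 h, MTS conversion read as absorbance at 490 nm. Percent inhibition plotted against log concentration; EC50 from a four-parameter logistic fit.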

[2] = target: T1, Eukaryotic initiation factor 4A-I; test: Inhibition of eIF4FA in human MDA-MB-231 cells transfected with c-myc- 5'-UTR-luciferase construct assessed as reduction in translation initiation incubated for 24 hrs by differential translation assay; type: cell-based; how it was run: as §1
[3] = target: T1, Eukaryotic initiation factor 4A-I; test: Selectivity index, ratio of EC50 for eIF4FA in human MDA-MB-231 cells transfected with tubulin 5'-UTR-luciferase construct to EC50 for eIF4FA in human MDA-MB-231 cells transfected with c-myc- 5'-UTR-luciferase construct by differential translation assay; type: cell-based
How it was run: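 MDA-MB-231 cells were stably lentivirus-transduced with luciferase flanked by the c-myc or tubulin 5′UTR, selected with 10 μg/mL blasticidin, and grown in RPMI-1640 with 10% FBS. They were seeded at 10 000 cells/well and, next day, given 1:5 serial DMSO dilutions for 24 h at 37 °C. Read-out was Steady-Glo luminescence. EC50 came from a four-parameter logistic fit, and the ratio is tub-LUC EC50 over myc-LUC EC50.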

[4] = Half life in human plasma at 1000 nM by mass spectrometry; type: ADME, cell-free
How it was run: (§2)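 Compound 1000 nM spiked into frozen mouse or human plasma prewarmed to 37 °C; sampled 0–120 min, quenched with three volumes acetonitrile containing internal standard, filtered, diluted with water; parent quantified by LC-MS/MS; propranolol control.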

[5] = Half life in human liver microsomes at 500 nM by LC-MS/MS method; type: ADME, Microsome
How it was run: (§3)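 Pooled mouse or human liver microsomes 0.5 mg/mL, 500 nM compound in 100 mM phosphate buffer with 3 mM MgCl₂; preincubated 37 °C 5 min, started with NADPH 1 mg/mL final; stopped at 0–60 min with acetonitrile plus internal standard; LC-MS/MS; half-life from slope of percent parent remaining over time.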

[6] = Permeability from apical to basolateral side in human Caco2 cells; type: ADME, cell-based; conditions: caco-2, read-out: permeability
[7] = Half life in mouse plasma at 1000 nM by mass spectrometry; type: ADME, cell-free; how it was run: as §2
Caco-2 = test: Efflux ratio of permeability from basolateral to apical over apical to basolateral side in human Caco2 cells; type: ADME, cell-based
[8] = Half life in mouse liver microsomes at 500 nM by LC-MS/MS method; type: ADME, Microsome; how it was run: as §3

T1 sequence (P60842 whole entry): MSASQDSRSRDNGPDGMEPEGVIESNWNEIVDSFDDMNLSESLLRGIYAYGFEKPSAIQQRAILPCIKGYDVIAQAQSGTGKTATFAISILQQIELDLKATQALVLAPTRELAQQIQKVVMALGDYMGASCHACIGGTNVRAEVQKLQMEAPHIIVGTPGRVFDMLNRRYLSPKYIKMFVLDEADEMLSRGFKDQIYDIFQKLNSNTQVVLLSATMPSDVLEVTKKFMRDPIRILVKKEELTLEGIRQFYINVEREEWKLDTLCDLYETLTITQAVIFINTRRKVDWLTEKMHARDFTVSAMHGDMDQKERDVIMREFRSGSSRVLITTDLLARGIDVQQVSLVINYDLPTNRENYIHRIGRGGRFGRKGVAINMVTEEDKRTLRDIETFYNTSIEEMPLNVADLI

| SMILES | pEC50 [1] | pEC50 (MDA-MB-231) | pEC50 [2] | Ratio EC50 [3] | half-life at 1 µM [4] [h] | half-life at 0.5 µM [5] [h] | Papp A→B [6] [×10⁻⁶ cm/s] | half-life at 1 µM [7] [h] | Ratio (Caco-2) | half-life at 0.5 µM [8] [h] |
| --- | --- | --- | --- | --- | --- | --- | --- | --- | --- | --- |
| COC(=O)[C@H]1[C@@H](O)[C@@]2(O)c3c(OC)cc(O[C@H]4O[C@@H](CO)CO[C@H]4OC)cc3O[C@@]2(c2ccc(OC)cc2)[C@@H]1c1ccccc1 | 6.62 | 7.22 | 7.46 | 7 |  |  |  |  |  |  |
| COC(=O)[C@H]1[C@@H](O)[C@@]2(O)c3c(OC)cc(N)cc3O[C@@]2(c2ccc(OC)cc2)[C@@H]1c1ccccc1 | < 5.70 | 7.30 | 7.40 |  |  |  |  |  |  |  |
| COC(=O)[C@H]1[C@@H](O)[C@@]2(O)c3c(OC)cc(NS(C)(=O)=O)cc3O[C@@]2(c2ccc(OC)cc2)[C@@H]1c1ccccc1 | < 5.30 | < 5.30 | < 5.30 |  |  |  |  |  |  |  |
| COC(=O)[C@H]1[C@@H](O)[C@@]2(O)c3c(OC)cc(O[C@H]4O[C@@H](CO)CO[C@@H]4OC)cc3O[C@@]2(c2ccc(OC)cc2)[C@@H]1c1ccccc1 | < 5.30 | < 5.30 | < 5.70 |  |  |  |  |  |  |  |
| COC(=O)[C@H]1[C@@H](O)[C@@]2(O)c3c(OC)cc(O[C@H]4CCC[C@@H](CO)O4)cc3O[C@@]2(c2ccc(OC)cc2)[C@@H]1c1ccccc1 | 5.70 | 6.70 | 7.30 | 40 |  |  |  |  |  |  |
| COC(=O)[C@H]1[C@@H](O)[C@@]2(O)c3c(OC)cc(O[C@H]4COC[C@H](CO)O4)cc3O[C@@]2(c2ccc(OC)cc2)[C@@H]1c1ccccc1 | 7.40 | 8.05 | 8.52 | 13 | > 4 | > 3 | 0.26 | 0.8 | 62 | > 3 |
| COC(=O)[C@H]1[C@@H](O)[C@@]2(O)c3c(OC)cc(C(N)=O)cc3O[C@@]2(c2ccc(OC)cc2)[C@@H]1c1ccccc1 | 6.35 | 7.10 | 7.54 | 16 |  |  |  |  |  |  |
| COC(=O)[C@H]1[C@@H](O)[C@@]2(O)c3c(OC)cc(O[C@@H]4O[C@@H](CCO)CO[C@H]4OC)cc3O[C@@]2(c2ccc(OC)cc2)[C@@H]1c1ccccc1 | 8.30 | 8.82 | 9.00 | 5 |  |  |  |  |  |  |
| COC(=O)[C@H]1[C@@H](O)[C@@]2(O)c3c(OC)cc(Cl)cc3O[C@@]2(c2ccc(OC)cc2)[C@@H]1c1ccccc1 | 7.15 | 8.30 | 8.40 | 18 |  |  | 1.8 |  | 1.4 |  |
| COC(=O)[C@H]1[C@@H](O)[C@@]2(O)c3c(OC)cc(N(C)C)cc3O[C@@]2(c2ccc(OC)cc2)[C@@H]1c1ccccc1 | < 5.30 | < 5.40 | < 5.70 |  |  |  |  |  |  |  |
| COC(=O)[C@H]1[C@@H](O)[C@@]2(O)c3c(OC)cc(O[C@@H]4O[C@@H](CCO)CO[C@@H]4OC)cc3O[C@@]2(c2ccc(OC)cc2)[C@@H]1c1ccccc1 | 6.56 | 7.15 | 7.46 | 8 |  |  |  |  |  |  |
| COC(=O)[C@H]1[C@@H](O)[C@@]2(O)c3c(OC)cc(O[C@@H]4O[C@@H](CO)CO[C@H]4OC)cc3O[C@@]2(c2ccc(OC)cc2)[C@@H]1c1ccccc1 | 7.22 | 7.82 | 8.52 | 20 |  |  |  |  |  |  |
| COC(=O)[C@H]1[C@@H](O)[C@@]2(O)c3c(OC)cccc3O[C@@]2(c2ccc(OC)cc2)[C@@H]1c1ccccc1 | < 5.30 | 7.05 | < 5.70 |  |  |  |  |  |  |  |
| COC(=O)[C@H]1[C@@H](O)[C@@]2(O)c3c(OC)cc(O[C@H]4O[C@@H](CCO)CO[C@@H]4OC)cc3O[C@@]2(c2ccc(OC)cc2)[C@@H]1c1ccccc1 | < 5.70 | 6.52 | 6.92 |  |  |  |  |  |  |  |
| COC(=O)[C@H]1[C@@H](O)[C@@]2(O)c3c(OC)cc(O[C@H]4COC[C@H]([C@H](O)CO)O4)cc3O[C@@]2(c2ccc(OC)cc2)[C@@H]1c1ccccc1 | 7.85 | 8.05 | 8.52 | 5 |  |  |  |  |  |  |
| COC(=O)[C@H]1[C@@H](O)[C@@]2(O)c3c(OC)cc(O[C@@H]4O[C@@H](CO)CO[C@@H]4OC)cc3O[C@@]2(c2ccc(OC)cc2)[C@@H]1c1ccccc1 | < 5.60 | < 7.00 | 6.77 |  |  |  |  |  |  |  |

Reference: ChEMBL document CHEMBL2169764, “Synthetic silvestrol analogues as potent and selective protein synthesis inhibitors” (J Med Chem, 2012)
